According to ChEMBL document CHEMBL1126275, “Conformationally restrained, chiral (phenylisopropyl)amino-substituted pyrazolo[3,4-d]pyrimidines and purines with selectivity for adenosine A1 and A2 receptors” (J Med Chem, 1992):
Values belong to the compound of their own block, whether it stands above or below them.

Tests used:
Adenosine A2 receptor = Adenosine A2 receptor (Rattus norvegicus, UniProt P29276+P30543); assay: Inhibition of [3H]NECA binding to Adenosine A2 receptor in rat brain striatum; format: tissue-based
Method in brief: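 [³H]NECA binding in rat brain striatum at 25 °C. Compounds from millimolar DMSO stocks diluted in water. Ki given as geometric mean ± standard error of a single determination in triplicate.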

Adenosine receptor A1 [1] = biological target: T1, Adenosine receptor A1 (Rattus norvegicus, UniProt P25099); assay: Inhibition of [3H]CHA binding to Adenosine A1 receptor in whole rat brain membranes; format: cell membranes
T1 sequence (P25099 whole entry): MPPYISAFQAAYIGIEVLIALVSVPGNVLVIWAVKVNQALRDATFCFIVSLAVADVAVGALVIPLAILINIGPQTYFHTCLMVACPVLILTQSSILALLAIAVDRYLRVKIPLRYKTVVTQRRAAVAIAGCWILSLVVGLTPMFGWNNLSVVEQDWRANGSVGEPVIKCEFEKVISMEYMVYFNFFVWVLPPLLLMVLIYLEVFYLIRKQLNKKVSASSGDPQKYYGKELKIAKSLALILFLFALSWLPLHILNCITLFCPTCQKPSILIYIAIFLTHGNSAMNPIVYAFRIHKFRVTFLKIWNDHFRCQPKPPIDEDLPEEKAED
Method in brief: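 Whole rat brain membranes; [³H]CHA binding measured at 25 °C. Compounds from millimolar DMSO stocks diluted in water. Ki given as geometric mean ± standard error of a single determination run in triplicate.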

[2] = biological target: Adenosine receptors; A1 & A2 (Rattus norvegicus) (UniProt P29276+P25099+P30543); assay: Selectivity ratio against Adenosine A1 and A2 Receptors, ratio of Ki; format: protein assay
Method in brief: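 Ratio of A2 Ki ([³H]NECA, rat striatum, 25 °C) to A1 Ki ([³H]CHA, whole rat brain membranes, 25 °C). Each Ki is a geometric mean from a single triplicate determination.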

Adenosine receptor A1 [3] = biological target: T1, Adenosine receptor A1; assay: Inhibition of [3H]CHA binding to Adenosine A1 receptor in rat cerebral cortical membranes; format: cell membranes, Membrane
Method in brief: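 Rat cerebral cortical membranes; displacement of [³H]CHA binding. Test compounds held as millimolar DMSO stocks, warmed to room temperature and diluted in water. Values from a single competition experiment, each concentration in triplicate.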

SMILES: CCCOc1nc(N[C@H](CO)Cc2ccccc2)c2cnn(-c3ccccc3)c2n1 (stereo in doubt; 10a) [listing 1 of 2 here]
Ki (Adenosine A2 receptor): 4.2 µM
Ki (Adenosine receptor A1 [1]): 1.6 µM

SMILES: CCCOc1nc(N[C@H](CO)Cc2ccccc2)c2cnn(-c3ccccc3)c2n1 (stereo in doubt; 10b) [listing 1 of 2 here]
Ki (Adenosine A2 receptor): 0.37 µM
Ki (Adenosine receptor A1 [1]): 0.35 µM

SMILES: CCCn1c(=O)n(C)c(=O)c2cnn(-c3ccccc3)c21
IC50 (Adenosine receptor A1 [3]): 35 µM

SMILES: COc1nc2c(cnn2-c2ccccc2)c(=O)n1C
IC50 (Adenosine receptor A1 [3]): 4.8 µM

SMILES: CCCOc1nc(N[C@@H](C)[C@H](O)c2ccccc2)c2cnn(-c3ccccc3)c2n1
Ki (Adenosine A2 receptor): 1.4 µM
Ki (Adenosine receptor A1 [1]): 6.3 µM
Selectivity ratio [2]: 0.22

SMILES: Cn1c(=O)c2cnn(-c3ccccc3)c2n(C)c1=O
IC50 (Adenosine receptor A1 [3]): 33 µM

SMILES: CCCOc1nc(N[C@H](C)[C@@H](O)c2ccccc2)c2cnn(-c3ccccc3)c2n1
Ki (Adenosine A2 receptor): 0.31 µM
Ki (Adenosine receptor A1 [1]): 1 µM
Selectivity ratio [2]: 0.31

Further lines, results first:

Ki (Adenosine A2 receptor): > 100 µM
Ki (Adenosine receptor A1 [1]): 0.62 µM
Selectivity ratio [2]: > 100
SMILES: CCCOC1=Nc2c(cnn2-c2ccccc2)C2=N[C@H](Cc3ccccc3)CN12

Ki (Adenosine A2 receptor): 11 µM
Ki (Adenosine receptor A1 [1]): 7.4 µM
Selectivity ratio [2]: 1.5
SMILES: CCCOC1=Nc2c(cnn2-c2ccccc2)C2=N[C@H](C)[C@@H](c3ccccc3)N12

Ki (Adenosine A2 receptor): 72 µM
Ki (Adenosine receptor A1 [1]): 3.2 µM
Selectivity ratio [2]: 22
SMILES: CCCOC1=Nc2c(ncn2-c2ccccc2)C2=N[C@H](Cc3ccccc3)CN12

Ki (Adenosine A2 receptor): 30 µM
Ki (Adenosine receptor A1 [1]): 0.44 µM
Selectivity ratio [2]: 68
SMILES: CCCOc1nc(N[C@@H](CO)Cc2ccccc2)c2ncn(-c3ccccc3)c2n1

Selectivity ratio [2]: 2.6
SMILES: CCCOc1nc(N[C@H](CO)Cc2ccccc2)c2cnn(-c3ccccc3)c2n1 (stereo in doubt; 10a) [listing 2 of 2 here]

Ki (Adenosine A2 receptor): 3.3 µM
Ki (Adenosine receptor A1 [1]): 9.4 µM
Selectivity ratio [2]: 0.35
SMILES: CCCOC1=Nc2c(cnn2-c2ccccc2)C2=N[C@@H](Cc3ccccc3)CN12

Ki (Adenosine A2 receptor): 1.6 µM
Selectivity ratio [2]: 0.18
SMILES: CCCOC1=Nc2c(ncn2-c2ccccc2)C2=N[C@@H](Cc3ccccc3)CN12

Ki (Adenosine A2 receptor): 45 µM
Ki (Adenosine receptor A1 [1]): 33 µM
Selectivity ratio [2]: 1.4
SMILES: CCCOC1=Nc2c(cnn2-c2ccccc2)C2=N[C@@H](C)[C@H](c3ccccc3)N12

Selectivity ratio [2]: 1
SMILES: CCCOc1nc(N[C@H](CO)Cc2ccccc2)c2cnn(-c3ccccc3)c2n1 (stereo in doubt; 10b) [listing 2 of 2 here]

Ki (Adenosine A2 receptor): 5.6 µM
Ki (Adenosine receptor A1 [1]): 0.096 µM
Selectivity ratio [2]: 58
SMILES: CCCOc1nc(N[C@H](CO)Cc2ccccc2)c2ncn(-c3ccccc3)c2n1
